Source: PubChem (several laboratories)
NTR1 agonist: activates human neurotensin receptor 1; activation, % at 20 µM; NTR1-U2OS beta-arrestin-GFP spot imaging, agonist mode; hit rate 0.17% among 330,000; P30989; AID 493036;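 active means activation at or above 40% of the spot to cytoplasm intensity ratio, with at least 20 cells analyzed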;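 further: 0% = DMSO without peptide and 100% = 100 nM NTR1 peptide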
Hep lipid drop: modulators of hepatic lipid droplet formation; AML12 mouse hepatocytes, oleate lipid droplets, BODIPY imaging; inhibition, % at 6.5 µM; hit rate 0.4% among 240,000; AID 1656;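 active means lipid droplet intensity inhibited by at least 50%, with more than 500 cells counted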
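Material – mouse AML12 hepatocyte cell line, fixed after treatment · Compound dosing – one dose, 6.5 µM compound · Times – compound with oleate, overnight · Measured by – Image-based BODIPY and DAPI two-channel analysis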
Beta2AR agonist: agonists of human beta-2 adrenergic receptor inducing internalization | hit rate 0.43% among 340,000 | response, % (test concentration not listed) | Am2.2-beta2AR cells, FAP receptor internalization, flow cytometry;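 active means response above a set limit, near 3 SD of response in nonfluorescent compounds, cut at about 42% in these data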
Arrestin-AP2 inh: blocks beta-arrestin peptide binding to AP2 adaptin; FITC-arrestin peptide / GST-AP2 beads, flow cytometry; AP2 beta2 appendage carries R879A mutation; inhibition, % at 10 µM; hit rate 0.31% among 340,000; AID 504490;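 active means inhibition above a set limit, near 3 SD of compounds lacking own fluorescence, cut at about 54% in these data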;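 further: plate controls were DMSO wells for no effect and 5 µM unlabelled arrestin peptide for full effect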
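System: GST-AP2 R879A glutathione beads | Also added: FITC-arrestin peptide, 50 nM | Times: 12 min plus 1 h, RT | Signal: Bead flow cytometry, FITC channel | Buffer or medium: PBS with 0.05% Tween 20 and 0.1% BSA | Read-out basis: Percent drop in bead-associated FITC signal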
GRK2 aptamer HTS: inhibitors of human GRK2 displacing RNA aptamer | P25098 | bead flow cytometry, FAM-aptamer displacement from GRK2 | inhibition of aptamer binding, % at 10 µM | hit rate 0.59% among 330,000 | AID 488847;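 active means inhibition of aptamer binding above 40%, roughly 3 SD of noise, on plates passing a quality check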;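 further: median bead fluorescence of bound FAM aptamer so fluorescent compounds give negative values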
Target sequence (P25098 whole entry, looked up): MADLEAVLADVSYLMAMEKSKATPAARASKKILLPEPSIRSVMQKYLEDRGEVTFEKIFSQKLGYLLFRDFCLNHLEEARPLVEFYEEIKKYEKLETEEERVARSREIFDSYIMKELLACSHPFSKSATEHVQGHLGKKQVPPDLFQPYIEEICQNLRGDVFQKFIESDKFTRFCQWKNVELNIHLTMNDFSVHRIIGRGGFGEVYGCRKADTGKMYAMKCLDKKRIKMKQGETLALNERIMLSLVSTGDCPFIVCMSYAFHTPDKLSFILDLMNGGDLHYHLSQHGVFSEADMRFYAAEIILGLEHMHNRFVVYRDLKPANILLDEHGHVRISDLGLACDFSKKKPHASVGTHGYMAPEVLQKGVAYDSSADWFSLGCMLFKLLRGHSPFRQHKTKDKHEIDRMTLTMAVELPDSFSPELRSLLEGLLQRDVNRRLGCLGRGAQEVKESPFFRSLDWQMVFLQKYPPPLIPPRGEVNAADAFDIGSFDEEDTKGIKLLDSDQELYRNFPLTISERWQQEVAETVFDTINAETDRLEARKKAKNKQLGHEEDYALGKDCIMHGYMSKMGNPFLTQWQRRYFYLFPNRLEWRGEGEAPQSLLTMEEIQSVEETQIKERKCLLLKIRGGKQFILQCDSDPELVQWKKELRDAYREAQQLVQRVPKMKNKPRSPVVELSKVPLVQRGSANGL
TAG inh: inhibitors of triacylglycerol accumulation. H9c2 cells, Nile Red lipid (TAG) fluorescence; cells loaded with 200 µM oleic acid. inhibition, % at 12.5 µM. hit rate 0.66% among 230,000. AID 651582;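 active means pattern-corrected inhibition of lipid staining of at least 50% with the nuclear-stain viability signal not falling by more than 50%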;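 further: 0% = DMSO wells and 100% = triacsin C control wells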
Lipid drop inh: confirmation of inhibitors of hepatic lipid droplet formation | shares compounds with Hep lipid drop | AML12 mouse hepatocytes, BODIPY lipid droplet imaging; droplets induced with 100 µM oleic acid | inhibition, % at 5.2 µM | hit rate 65% among 870;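 active means inhibition of lipid droplet metric at least 50%, with more than 300 cells in each of four replicates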;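 further: plate controls were DMSO with oleic acid for no effect and 5 µM Triacsin-C for full effect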
AML12 cytotox: AML12 hepatocyte cytotoxicity (counter-screen) | shares compounds with Hep lipid drop | AML12 mouse hepatocytes, DAPI nuclear morphology cytotoxicity imaging; active compounds read high; cells fed 100 µM oleate overnight | z-score at 5 µM | hit rate 3% among 870 | AID 463200; in the data active means z-score above about 6.3;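 further: compound exposure lasted overnight at 37 °C before fixation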
AML12 tox conf: confirmation of cytotoxicity in AML12 mouse hepatocytes. shares compounds with Hep lipid drop. AML12 mouse hepatocyte viability, ATP luminescence; cells loaded with 100 µM oleic acid. cytotoxicity, % at 50 µM. 530 tested, under 10 active;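 active means cytotoxicity above 50% in each of four replicates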;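 further: compound exposure lasted overnight at 37 °C before the ATP read; 0% = DMSO-treated cells and 100% = wells with no cells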
The depositor's hits bear a star; . = no result given. A selection: hits, their analogues and other compounds. The true share with any hit is near 2%.

SMILES | NTR1 agonist | Hep lipid drop | Beta2AR agonist | Arrestin-AP2 inh | GRK2 aptamer HTS | TAG inh | Lipid drop inh | AML12 cytotox | AML12 tox conf
Cc1ccc2nc(Nc3ccc(F)cc3)c3nncn3c2c1 | 2.9 | 59.2* | -13.4 | -2.6 | 0.0 | . | 57.6 | -0.336 | 17.4
CCC(C)C(=O)N1c2ccccc2C(=C2SC(C(=O)OC)=C(C(=O)OC)S2)C(=S)C1(C)C (configuration not stated) | 7.9 | 66.6* | 5.6 | 21.3 | 1.0 | 48.6 | 111.9* | 0.242 | 6.0
CC(C)Oc1ccc(C(=O)OC(C)C(=O)NC2CCCCC2C)cc1 (configuration not stated) | 1.0 | 51.6* | 0.8 | -9.4 | 0.0 | 20.4 | 102.1* | 0.705 | 12.2
CC1C(=O)N(Cc2cn(Cc3ccco3)nn2)CCS(=O)(=O)N1Cc1ccc(-c2ccc(Cl)c(Cl)c2)cc1 (configuration not stated) | . | . | . | . | . | 31.0 | . | . | .
CC(C)C(C)NC(=O)CSc1nc2scc(-c3ccco3)c2c(=O)n1-c1ccccc1 (configuration not stated) | 1.5 | 59.8* | -4.2 | 18.6 | 2.0 | 41.9 | 31.7 | -0.739 | .
CCOc1ccc(C(=O)NC2CCN(C(=O)Nc3ccc(F)cc3)CC2)cc1 | -2.2 | -9.6 | -6.6 | -0.2 | 0.0 | . | . | . | .
COc1ccc(-n2c(=O)c3c4c(sc3n(CC(=O)Nc3cc(C)[nH]n3)c2=O)CCC4)c(OC)c1 | 1.5 | 51.2* | -1.7 | 6.5 | 0.0 | 25.1 | 23.2 | 0.107 | .
CCc1ccc(CCC(=O)Nc2ccc(OC)cc2)o1 | -1.9 | 1.8 | 11.0 | -6.0 | 4.0 | 7.3 | . | . | .
O=C(NCc1ccccc1)C(c1ccccc1F)N(C(=O)c1csnn1)C1CCCC1 (configuration not stated) | 1.0 | 71.3* | 17.7 | -3.4 | 0.0 | . | 92.2* | -0.753 | 12.5
COc1ccc(OC)c(-c2csc(NC(=O)COC(=O)C3CCC3)n2)c1 | 4.1 | . | 6.7 | -6.9 | 0.0 | 7.4 | . | . | .
O=C(c1ccc(OC2CCN(Cc3cccc(F)c3)CC2)cc1)N1CCCCC1 | -0.5 | -15.0 | 3.5 | 3.0 | 0.0 | 3.2 | . | . | .
O=C(c1ccccc1)N1CCN(c2cc(Cl)nc3cc(-c4cccc(Cl)c4)nn23)CC1 | . | . | . | . | . | 15.5 | . | . | .
CC(C)CN(C(=O)c1ccc(N2CCCC2=O)cc1)c1c(N)n(Cc2ccccc2)c(=O)[nH]c1=O | -0.8 | . | 6.2 | 28.1 | 6.0 | -19.8 | . | . | .
O=C(c1nn2c(C(F)(F)F)cc(-c3cccs3)nc2c1Br)N1CCCc2ccccc21 | 4.8 | 60.1* | -13.0 | 15.3 | 2.0 | . | 101.3* | -1.25 | 26.7
COc1ccc(NC(=O)Nc2cccc3ccccc23)c(OC)c1 | 2.9 | 55.8* | 3.2 | 1.1 | 7.0 | 18.6 | 82.9* | -0.235 | 8.8
CCOc1ccc(NC(=O)CCSc2nc3c(c(CC)c2C#N)C(=O)CC(C)(C)C3)cc1 | 2.7 | 55.1* | 8.7 | 47.3 | 5.0 | -15.3 | 86.2* | -0.0553 | 1.9
CCc1ccc(S(=O)(=O)/N=C2\C=CC(=O)c3ccccc32)cc1 | -1.4 | 1.4 | . | . | 13.0 | . | . | . | .
C=CC(n1cncn1)C(O)(c1ccccc1)c1ccccc1 (configuration not stated) | -2.3 | . | -4.8 | -4.2 | 1.0 | -14.1 | . | . | .
Cc1cccc(-n2c(SCC(N)=O)nc3c(c2=O)C2(CCCC2)Cc2ccccc2-3)c1 | 16.0 | 22.7 | -0.2 | 19.6 | 0.0 | . | . | . | .
CCOc1ccc(CCNC(=O)CS(=O)Cc2nc(-c3ccccc3C)oc2C)cc1OCC (configuration not stated) | -0.3 | 61.3* | -4.9 | -3.8 | 0.0 | . | 89.4* | -0.186 | 13.3
CCOC(=O)c1ccccc1Nc1cn(C(C)=O)c2ccccc12 | 5.8 | -0.4 | -2.1 | -7.8 | 0.0 | 36.9 | . | . | .
COC(=O)c1ccc(NS(=O)(=O)c2ccc3c(c2)n(C)c(=O)n3C)cc1 | 1.2 | 53.1* | 2.0 | -0.1 | . | -9.9 | 15.7 | 0.164 | .
CSc1ccc(NC(=O)NCc2cccnc2)cc1 | -0.1 | 3.5 | -2.8 | 20.0 | 1.0 | . | . | . | .
CCC1=NN=C(c2ccc(F)cc2)C(c2c[nH]c3ccccc23)N1O (configuration not stated) | 2.0 | 64.7* | -6.0 | 9.6 | 0.0 | 11.9 | 30.1 | -0.89 | .
C=CCn1c(SCC(C)=O)nc2scc(-c3ccco3)c2c1=O | 1.8 | 6.7 | 6.9 | 7.5 | 5.0 | . | . | . | .
SMILES | NTR1 agonist | Hep lipid drop | Beta2AR agonist | Arrestin-AP2 inh | GRK2 aptamer HTS | TAG inh | Lipid drop inh | AML12 cytotox | AML12 tox conf
C=CCC(=O)N1CCC(n2nccc2NC(=O)CCOc2ccccc2)CC1 | -0.5 | 61.2* | -0.6 | -5.2 | 0.0 | 11.6 | 19.1 | -0.456 | .
CCN(CC)c1ccc(/C=C2\CCC(/C=C(\C#N)C(=O)Nc3ccccc3F)=C2N2CCOCC2)cc1 | . | 100.7* | -6.8 | 34.2 | . | . | 95.9* | 0.00304 | -9.6
CCC(C)(C)n1nnnc1C(c1ccc2ncccc2c1)N1CCN(c2ccc(O)cc2)CC1 (configuration not stated) | -0.7 | -0.6 | -1.8 | -5.2 | 0.0 | -11.9 | . | . | .
COc1cc(C(=O)NCCC(C)C)ccc1OCc1ccc(Cl)cc1Cl | 2.8 | -18.7 | -6.6 | 1.3 | 2.0 | . | . | . | .
Cc1onc(-c2ccccc2)c1C(=O)N1CCN(S(=O)(=O)c2ccc(OC(F)(F)F)cc2)CC1 | 2.3 | 0.9 | -12.6 | -4.8 | 1.0 | . | . | . | .
COc1ccc(C=O)cc1CSc1ncccc1C(=O)O | -0.5 | 24.2 | -2.7 | 28.3 | 0.0 | . | . | . | .
O=C(Nc1cccc(Cl)c1)N1CCN(C2c3ccccc3-c3ccccc32)CC1 | 2.2 | 45.8 | 0.2 | 23.4 | 1.0 | 36.0 | . | . | .
CCOc1ccc(Br)cc1S(=O)(=O)Nc1ccc(N2CCOCC2)cc1 | 0.5 | -12.7 | 0.3 | 24.2 | 0.0 | -8.7 | . | . | .
COc1ccc(NC(=O)[C@H](C)NC(=O)[C@@H]2Cc3ccccc3CN2C(=O)OC(C)(C)C)cc1 | 0.0 | 54.8* | -10.9 | -3.4 | 4.0 | . | 91.3* | -1.1 | 9.0
C#CCn1cc(/C=N/NC(=O)COc2cccc3cccnc23)c2ccccc21 | 2.0 | -1.2 | -3.3 | -10.9 | 0.0 | . | . | . | .
CCOc1ccc(CCNC(=O)CCC(=O)N2CCOc3ccc(C)cc32)cc1OCC | 2.1 | 79.8* | 0.5 | -2.4 | 2.0 | 49.5 | 111.9* | -1.1 | 16.1
C=CCN(C(=O)c1csnn1)C(C(=O)NCc1ccccc1)c1ccccc1F (configuration not stated) | 0.8 | 50.9* | 3.7 | 7.6 | 2.0 | . | 55.5 | 0.492 | 1.5
CCCCCCCNC(=O)C1(CC2CC(c3ccc(Cl)cc3)=NO2)CCNCC1 (configuration not stated) | 4.4 | -19.4 | 40.1 | 10.4 | 0.0 | 144.0 | . | . | .
CCOc1ccc2c(c1)-c1c(ssc1=S)C(C)(C)N2C(=O)CSC1=NCCS1 | 5.1 | 53.5* | -9.2 | -0.1 | 0.0 | . | 12.6 | 0.203 | .
c1ccc2nc(N3CCN(Cc4ccc5c(c4)OCO5)CC3)cnc2c1 | 1.6 | 50.3* | -7.1 | -30.8 | 4.0 | 3.1 | 10.3 | 0.606 | .
